Here are results for one compound from ChEMBL document CHEMBL1143088, “Non-acidic pyrazole EP1 receptor antagonists with in vivo analgesic efficacy” (Bioorg Med Chem Lett, 2008).

In general, Kp refers to tissue or fluid exposure divided by exposure in the circulation. Usually IC50 stands for the concentration needed to halve the response being measured. Read a high IC50 as a need for much substance. The term logD denotes lipophilicity at a set pH, counting ionised and neutral species. A low value points to a more hydrophilic compound. As usually defined, the Ki is the dissociation constant of the complex between target and ligand, obtained from inhibition or displacement. One may read the ED50 as the midpoint of the dose-response relation.

In series [1] the test system is Blood. The experiment in a line: Drug uptake in FCA-induced hypersensitivity rat blood at 1 mg/kg, po administered with NMP as vehicle. Also noted: dose 1 mg/kg, route oral. The class given is ADME, organism-based. The following applies: in vivo, read-out: Drug uptake. The procedure, abridged:
(§1)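 CFA inflammatory pain rats dosed orally at 1, 3 and 10 mg/kg in 2% NMP, 2% miglyol, 2% solutol–Kleptose in water; samples taken 1 h post-dose. Blood levels mean of seven rats; brain level at 10 mg/kg only, mean of three rats.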

Series [2] deals with Blood. Kind of series: Drug uptake in FCA-induced hypersensitivity rat blood at 10 mg/kg, po administered with NMP as vehicle. The arrangement: dose 10 mg/kg, route oral. Particulars: in vivo, read-out: Drug uptake. The class given is ADME, organism-based. A digest of the protocol:
as §1

In the next series the test system is Brain. The experiment in a line: Drug uptake in FCA-induced hypersensitivity rat brain at 10 mg/kg, po administered with NMP as vehicle. The class given is ADME, organism-based. The arrangement: dose 10 mg/kg, route oral. The following applies: read-out: Drug uptake, in vivo. The procedure, abridged: as §1
Series [3] is described as follows: Ratio of drug level in brain to blood in FCA-induced hypersensitivity rat at 10 mg/kg, po administered with NMP as vehicle. The class given is ADME, organism-based. The arrangement: dose 10 mg/kg, route oral. The procedure, abridged: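 CFA inflammatory pain model in rats, oral dosing at 1, 3 and 10 mg/kg in 2% NMP, 2% miglyol and 2% solutol–Kleptose in water. Samples taken 1 h post-dose with the weight-bearing readout. Brain concentration measured at 10 mg/kg only; brain:blood ratio is the mean of three rats, with blood levels the mean of seven.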

The nature of series [4]: Ratio of drug level in brain to blood in FCA-induced hypersensitivity rat at 10 mg/kg, po administered with DMSO and PEG400 as vehicle. The class given is ADME, organism-based. The arrangement: dose 10 mg/kg, route oral. A digest of the protocol:
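Rats with CFA-induced inflammatory pain dosed orally at 1, 3, 10 (and 30) mg/kg in 1% DMSO, 66% PEG400, 33% water. Blood and brain sampled 1 h post-dose, alongside the weight-bearing readout. Brain:blood ratio taken from the 10 mg/kg group, mean of seven rats.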

Series [5] addresses T1, Prostaglandin E2 receptor EP1 subtype (Homo sapiens, UniProt P34995).
T1 sequence (P34995 whole entry): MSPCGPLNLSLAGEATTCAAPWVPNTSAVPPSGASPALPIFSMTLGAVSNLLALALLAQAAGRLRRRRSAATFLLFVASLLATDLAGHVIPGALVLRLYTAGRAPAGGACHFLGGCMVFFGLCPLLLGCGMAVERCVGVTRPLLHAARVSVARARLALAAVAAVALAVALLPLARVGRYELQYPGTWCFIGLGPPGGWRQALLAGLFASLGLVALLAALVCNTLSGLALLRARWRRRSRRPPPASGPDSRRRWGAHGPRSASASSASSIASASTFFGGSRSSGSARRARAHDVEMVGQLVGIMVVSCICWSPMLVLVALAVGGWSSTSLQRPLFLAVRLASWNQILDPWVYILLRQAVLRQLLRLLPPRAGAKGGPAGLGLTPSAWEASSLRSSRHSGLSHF
Kind of series: Displacement of [3H]PGE2 from human PGE2-EP1 receptor expressed in CHO-K1 cells. The class given is cell-based. For orientation: In a radioligand displacement assay an active substance lowers the binding of a labelled ligand.

Series [6] can be described thus: Distribution coefficient, logD at pH 7.4. Particulars: octanol/water. The class given is physicochemical. The procedure, abridged:
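Distribution coefficient between n-octanol and water buffered to pH 7.4; log10 of ratio of equilibrium concentrations of all species.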

The target of series [7] is T1, Prostaglandin E2 receptor EP1 subtype. The experiment in a line: Antagonist activity at PGE2-EP1 receptor assessed as PGE2-induced response by schild analysis. The following applies: read-out: pA2 (converted). The class given is functional.
Series [8] has the same target. Kind of series: Antagonist activity at PGE2-EP1 receptor assessed as PGE2-induced intracellular calcium mobilization. The class given is functional, cell-based. (Calcium assays in cells follow changes in intracellular calcium, usually with a dye or a luminescent sensor.)
Series [9] deals with T2, Prostaglandin E2 receptor EP3 subtype (Homo sapiens, UniProt P43115).
T2 sequence (P43115 whole entry): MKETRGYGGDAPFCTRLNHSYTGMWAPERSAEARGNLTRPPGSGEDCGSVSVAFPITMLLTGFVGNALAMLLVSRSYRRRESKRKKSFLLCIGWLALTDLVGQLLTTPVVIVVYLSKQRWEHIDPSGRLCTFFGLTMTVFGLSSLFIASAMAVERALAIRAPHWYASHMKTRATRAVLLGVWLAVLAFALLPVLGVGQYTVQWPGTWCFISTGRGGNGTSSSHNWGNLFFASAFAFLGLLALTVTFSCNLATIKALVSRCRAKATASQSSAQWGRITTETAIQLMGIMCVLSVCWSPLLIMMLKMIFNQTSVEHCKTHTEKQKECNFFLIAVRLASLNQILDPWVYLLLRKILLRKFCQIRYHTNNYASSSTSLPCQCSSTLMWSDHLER
The experiment in a line: Antagonist activity at PGE2-EP3 receptor assessed as PGE2-induced intracellular calcium mobilization. The class given is functional, cell-based.

For the next series, the target named is T3, Cytochrome P450 1A2 (Homo sapiens, UniProt P05177).
T3 sequence (P05177 whole entry): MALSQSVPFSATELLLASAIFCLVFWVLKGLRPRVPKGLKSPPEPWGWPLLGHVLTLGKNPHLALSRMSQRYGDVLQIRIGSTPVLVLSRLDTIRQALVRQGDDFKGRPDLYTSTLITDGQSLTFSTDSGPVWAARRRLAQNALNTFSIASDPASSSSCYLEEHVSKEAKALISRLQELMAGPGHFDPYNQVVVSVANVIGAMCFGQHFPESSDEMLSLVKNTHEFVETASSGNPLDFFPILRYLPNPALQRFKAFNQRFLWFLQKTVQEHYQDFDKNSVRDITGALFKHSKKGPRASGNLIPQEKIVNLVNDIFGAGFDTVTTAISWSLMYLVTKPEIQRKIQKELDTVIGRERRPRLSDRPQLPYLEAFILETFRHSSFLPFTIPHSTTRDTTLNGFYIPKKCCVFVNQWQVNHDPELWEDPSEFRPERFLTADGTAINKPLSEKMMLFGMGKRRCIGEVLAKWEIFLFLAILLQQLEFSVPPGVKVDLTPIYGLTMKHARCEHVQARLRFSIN
Kind of series: Inhibition of CYP1A2. The class given is ADME.

The next series has as its target Cytochrome P450 2C19 (Homo sapiens, UniProt P33261). Kind of series: Inhibition of CYP2C19. The class given is ADME.
A further series addresses Cytochrome P450 2C9 (Homo sapiens, UniProt P11712). Kind of series: Inhibition of CYP2C9. The class given is ADME.
The target of another series is Cytochrome P450 2D6 (Homo sapiens, UniProt P10635). The experiment in a line: Inhibition of CYP2D6. The class given is ADME.
A further series deals with Cytochrome P450 3A4 (Homo sapiens, UniProt P08684). The experiment in a line: Inhibition of CYP3A4. The class given is ADME.
Series [10] has as its system Rattus norvegicus. The experiment in a line: Reversal of FCA-induced hypersensitivity in orally dosed rat assessed as reduction in weight bearing administered with NMP as vehicle. The class given is functional. The following applies: po. The procedure, abridged: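 Oral dosing in the rat CFA inflammatory pain model was at 1, 3 and 10 mg/kg. The vehicle was 2% NMP, 2% miglyol and 2% solutol–Kleptose in water. Weight bearing was assessed 1 h post-dose. Blood was sampled at 1 h (seven rats), and brain at 10 mg/kg (three rats). ED50 was given in mg/kg.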

The subject of series [11] is Rattus norvegicus. The experiment in a line: Reversal of FCA-induced hypersensitivity in orally dosed rat assessed as reduction in weight bearing administered with DMSO and PEG400 as vehicle. The following applies: po. The class given is functional. The procedure, abridged: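 Rats with CFA-induced inflammatory pain were dosed orally at 1, 3 and 10 mg/kg or 1, 3, 10 and 30 mg/kg. The vehicle was 1% DMSO, 66% PEG400 and 33% water. Weight bearing was read 1 h post-dose and samples were taken then. Brain:blood ratio was measured in the 10 mg/kg group (n=7). ED50 was derived in mg/kg.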

Series [12] relates to Blood. Kind of series: Drug uptake in FCA-induced hypersensitivity rat blood at 3 mg/kg, po administered with NMP as vehicle. Particulars: in vivo.

Cytochrome P450 2D6, sequence (P10635 whole entry): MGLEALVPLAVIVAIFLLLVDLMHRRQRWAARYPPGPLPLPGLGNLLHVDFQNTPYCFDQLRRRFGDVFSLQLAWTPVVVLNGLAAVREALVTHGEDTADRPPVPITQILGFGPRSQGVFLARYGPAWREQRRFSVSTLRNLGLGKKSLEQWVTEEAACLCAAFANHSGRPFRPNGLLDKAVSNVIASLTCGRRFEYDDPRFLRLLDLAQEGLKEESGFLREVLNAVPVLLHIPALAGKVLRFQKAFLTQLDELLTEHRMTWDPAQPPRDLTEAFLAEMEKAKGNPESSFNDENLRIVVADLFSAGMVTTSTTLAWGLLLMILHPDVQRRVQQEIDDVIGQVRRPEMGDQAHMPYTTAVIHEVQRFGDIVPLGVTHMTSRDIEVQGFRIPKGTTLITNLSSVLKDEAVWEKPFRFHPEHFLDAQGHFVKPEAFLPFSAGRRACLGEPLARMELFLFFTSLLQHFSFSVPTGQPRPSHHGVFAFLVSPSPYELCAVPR
Cytochrome P450 3A4, sequence (P08684 whole entry): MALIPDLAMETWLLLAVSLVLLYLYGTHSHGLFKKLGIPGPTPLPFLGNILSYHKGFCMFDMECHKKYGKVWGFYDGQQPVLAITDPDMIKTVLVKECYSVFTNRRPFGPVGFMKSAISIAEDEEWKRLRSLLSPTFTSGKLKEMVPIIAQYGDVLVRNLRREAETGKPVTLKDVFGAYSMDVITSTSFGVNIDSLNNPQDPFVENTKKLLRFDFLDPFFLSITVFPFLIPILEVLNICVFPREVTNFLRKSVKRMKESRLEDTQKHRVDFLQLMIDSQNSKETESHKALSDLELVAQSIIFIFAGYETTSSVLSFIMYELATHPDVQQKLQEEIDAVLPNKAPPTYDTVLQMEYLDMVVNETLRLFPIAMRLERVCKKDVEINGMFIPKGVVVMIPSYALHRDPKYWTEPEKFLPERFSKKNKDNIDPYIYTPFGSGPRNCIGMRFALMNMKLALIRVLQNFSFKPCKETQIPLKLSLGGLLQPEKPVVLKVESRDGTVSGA
Cytochrome P450 2C19, sequence (P33261 whole entry): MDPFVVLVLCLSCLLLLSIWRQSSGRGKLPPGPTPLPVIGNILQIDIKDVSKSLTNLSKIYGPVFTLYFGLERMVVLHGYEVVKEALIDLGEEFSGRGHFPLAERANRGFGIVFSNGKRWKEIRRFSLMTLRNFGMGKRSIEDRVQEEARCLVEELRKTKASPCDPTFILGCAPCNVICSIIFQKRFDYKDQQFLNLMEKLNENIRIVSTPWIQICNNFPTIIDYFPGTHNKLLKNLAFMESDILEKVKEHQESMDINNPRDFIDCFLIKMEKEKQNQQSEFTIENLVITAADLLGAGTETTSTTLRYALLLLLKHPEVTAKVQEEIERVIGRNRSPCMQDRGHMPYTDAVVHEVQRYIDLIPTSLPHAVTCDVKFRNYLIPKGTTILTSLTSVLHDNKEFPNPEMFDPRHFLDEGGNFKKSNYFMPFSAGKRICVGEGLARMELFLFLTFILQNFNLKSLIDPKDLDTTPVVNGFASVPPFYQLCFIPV
Cytochrome P450 2C9, sequence (P11712 whole entry): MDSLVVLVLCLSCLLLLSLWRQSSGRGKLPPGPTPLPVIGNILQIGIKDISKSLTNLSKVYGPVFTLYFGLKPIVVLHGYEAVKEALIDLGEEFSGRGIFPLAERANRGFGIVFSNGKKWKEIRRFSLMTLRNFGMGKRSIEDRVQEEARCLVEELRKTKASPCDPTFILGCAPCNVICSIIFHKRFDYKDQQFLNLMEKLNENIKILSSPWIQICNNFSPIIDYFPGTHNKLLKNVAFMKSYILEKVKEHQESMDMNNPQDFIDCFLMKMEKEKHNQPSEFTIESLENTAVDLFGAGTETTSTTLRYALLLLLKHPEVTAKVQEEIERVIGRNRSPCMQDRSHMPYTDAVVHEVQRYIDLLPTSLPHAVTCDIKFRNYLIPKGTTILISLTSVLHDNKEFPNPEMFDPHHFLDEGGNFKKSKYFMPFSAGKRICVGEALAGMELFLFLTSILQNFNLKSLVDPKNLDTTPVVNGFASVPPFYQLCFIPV

On to `Cc1cc(NC(=O)OC(C)C)nn1Cc1cc(Cl)ccc1OCc1ccccc1`, for which the concentration with Blood [1] came to 0.153 µM; with Blood [2], 1.4 µM; in the series on Brain it was 3.33 µM; in the series on Blood [12], 0.749 µM. For the same compound, the values for the partition ratio (Kp) in series [3] and in [4] were 2.2 and 1.73, respectively. Besides, the half-inhibitory concentration (IC50) was 0.0316 µM in [5]; 7.8 µM on Cytochrome P450 1A2; greater than 100 µM against Cytochrome P450 2C19; 17 µM on Cytochrome P450 2C9; greater than 100 µM at Cytochrome P450 2D6; greater than 81 µM on Cytochrome P450 3A4. The logD in series [6] was greater than 3.7. Moreover, the Kb in series [7] is 0.00794 µM. Moreover, the inhibition constant (Ki) in [8] is 0.0501 µM; in series [9], greater than 10 µM. For the same compound, the values for the ED50 in the series on Rattus norvegicus [10] and in the series on Rattus norvegicus [11] were 4.6 mg/kg and 1.89 mg/kg, respectively.
